Beta cell apopt: blocks beta cell apoptosis. 300,000 tested, 0.8% active. INS-1E cytokine-induced death, ATP luminescence, 48 h; percent of positive-control rescue, neutral wells zero. protection from apoptosis, % (no concentration beside the values);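 active = Every replicate reaches about 75%, or at least half do and their mean reaches it too, limit read from the data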;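 note: 0% = cytokine-treated negative control wells and 100% = positive control rescue; higher means more ATP so stronger rescue from cytokine killing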
T cruzi inh: T. cruzi replication inhibition; AID 1885; 300,000 tested, 1.4% active; T. cruzi beta-gal in NIH3T3, luminescence, 90 h; inhibition, % (concentration not given with the values);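 active = mean inhibition across valid replicates above about 55%, limit read from the data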;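 note: signal also drops with host cell toxicity which is not excluded here; 0% = plate median of DMSO wells and 100% = zero luminescence signal; higher percent means less beta-gal luminescence so fewer parasites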
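System – NIH/3T3 host cells with β-galactosidase reporter T. cruzi · Doses – single 50 nL compound addition per well in DMSO · Reagent – 5000 T. cruzi trypomastigotes/well · Medium – Low-serum DMEM with 2% FBS · Timing – ≥90 h infection period, 3 h prior cell attachment · Evaluation – parasite load inhibition, % · Technique – GalScreen luminescence, 60 min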
WT yeast gro inh: growth inhibition of WT yeast, mitochondrial fusion screen; 190,000 tested, 2.1% active; mitochondrial fusion phenotypic screen, WT strain; inhibition, % at 10 µM; in the data active = inhibition above about 58%; tested in S. cerevisiae
Mot1-301 SUMO: blocks SUMOylation pathway, rescuing yeast Mot1-301 growth. 320,000 tested, 1% active. growth rescue, % at 18.8 µM. AID 2716. S. cerevisiae Mot1-301 growth rescue, ATP luminescence, 38.5C; percent above DMSO median, 100 means doubled;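 active = every valid replicate shows activation above 250% relative to neutral control wells; inactive = the rest, any valid replicate at or below 250%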;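 note: OY570 slx delta 5 strain wells were the positive control but not used for scaling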
CSC inhib: blocks cancer stem cells; cancer stem cell-like cells viability, luminescence; inhibition, % at 7.5 µM; 300,000 tested, 1.1% active; AID 2717; in the data active = inhibition above about 75%; tested in HMLE shEcad cells
Efflux pump mplx: inhibitors of Candida antifungal efflux pumps expressed in yeast | S. cerevisiae Candida pump triplex, Nile Red efflux | inhibition, % at 10 µM | 330,000 tested, 0.44% active | AID 485275;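 active = plate passing quality check with inhibition over a set limit, or well fluorescence over plate mean plus 4 SD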;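 note: Nile Red retained in pooled yeast measured as flow cytometry median fluorescence; 0% = buffer negative control and 100% = Enniatin B positive control; higher means more Nile Red kept so more efflux inhibition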
Active calls of the source: *; ? = inconclusive; / = no result shown. This is a sample that favours compounds with a hit; in the whole collection about 4.8% have one here.

SMILES | Beta cell apopt | T cruzi inh | WT yeast gro inh | Mot1-301 SUMO | CSC inhib | Efflux pump mplx
CCC1CCc2sc(C(=O)N(C)CC(=O)Nc3ccc(N4CCOCC4)cc3)cc2C1 (stereo unspecified) | 4.9 | -1.8 | / | 295.5 | 29.9 | 0.3
CCc1ccc(NC(=O)c2cc3c(C)nc4ccccc4c3o2)cc1 | 9.5 | 33.3 | 62.6* | 39.6 | ? | 0.1
COc1ccc(-n2c(C)nnc2SCC(=O)N2CCOCC2)cc1 | -5.3 | -5.0 | / | 3.3 | -13.9 | 0.3
C=CCNC(=S)NCCCCC1NC(=S)N(CC=C)C1=O (stereo unspecified) | 1.9 | 3.6 | 5.9 | -29.1 | -1.9 | 0.0
Cc1ccc(NS(=O)(=O)c2ccc(NC(=O)c3ccccc3C(=O)O)cc2)cc1C | -8.4 | 1.1 | / | -13.5 | 20.8 | 0.1
Brc1cccc(CNCc2ccncc2)c1 | -2.1 | 51.0 | / | 5.5 | -5.5 | -0.1
Cc1ccc(CSCCNS(=O)(=O)c2ccc([N+](=O)[O-])cc2)cc1 | 1.5 | 68.2* | / | 32.3 | 2.8 | 0.0
COC(=O)c1cc(NC(=O)c2cc(-c3ccc(Cl)cc3)oc2C(F)(F)F)ccc1N1CCOCC1 | 0.2 | 62.8* | / | -7.4 | 39.7 | 0.1
CCN1CCc2c(sc(NC(=O)c3ccc4ccccc4c3)c2C(N)=O)C1 | 7.2 | 61.8* | / | 27.4 | 40.8 | 0.2
O=C(CCN1CCOCC1)c1ccc(Br)cc1 | -7.3 | 15.4 | -6.9 | 42.6 | 11.0 | 0.0
Cc1cc(=O)oc2cc(OCc3ccc(C(=O)OCC(=O)Nc4ccccc4OC(F)F)cc3)ccc12 | -5.3 | 5.9 | -7.7 | -0.7 | 0.9 | -0.3
CC(C)(C)c1ccc(C(=O)NC(=O)CSc2n[nH]c(N)n2)cc1 | -5.8 | / | / | 12.2 | / | -0.1
Oc1c(C(Nc2ccccn2)c2cccnc2)cc(Cl)c2cccnc12 (stereo unspecified) | 84.6* | 55.3* | -25.0 | 3.3 | -2.8 | -0.6
Cc1ccc(CSc2nnc(-c3ccco3)o2)cc1 | -14.6 | -11.7 | 21.2 | -7.2 | -15.3 | 0.1
N=c1c(-c2nc3ccccc3[nH]2)cc(C(=O)c2cccs2)nn1-c1ccccc1 | -5.8 | 72.3* | -8.7 | -17.1 | -13.5 | 0.1
CC(C)(c1ccccc1)c1ccc(OCCCNCCO)cc1 | / | -9.9 | 91.8* | / | 4.9 | 0.0
COc1ccc(C2CC(c3cccs3)=NN2C(=O)CSC2=NN3CCCC(=O)N=C3S2)cc1 (stereo unspecified) | 3.4 | 9.9 | -22.3 | 7.4 | -0.4 | -0.1
O=C(O)CNS(=O)(=O)c1ccc(-c2ccccc2)cc1 | / | / | 3.5 | / | / | /
O=S(=O)(Nc1ccc(-c2csc(-c3ccccc3)n2)cc1)c1ccccc1 | 3.6 | 33.3 | 90.6* | 7.3 | 148.5* | -0.2
COc1ccc(N(CC(=O)O)S(=O)(=O)c2c(C)n[nH]c2C)cc1 | -2.4 | 2.2 | / | -18.3 | -5.8 | 0.0
C/C(=C\C1CCCCC1)C(NC(=O)c1ccc(C(F)(F)F)cc1)c1ccc(-c2ccccc2)cc1 (stereo unspecified) | 3.5 | 8.7 | / | -6.5 | -14.8 | 0.0
O=C(O)C1C2CCC(O2)C1C(=O)Nc1ccc(Cl)cc1F (stereo unspecified) | 0.8 | 4.0 | / | 633.0* | 1.2 | -0.1
O=C1CCCCCN1CP(=O)(O)CN1CCCCCC1=O | 2.2 | -8.1 | / | 563.8* | -9.0 | 0.0
O=C(Cn1nc(-c2ccc(Cl)cc2)c2ccccc2c1=O)NCC1CCCO1 (stereo unspecified) | / | -2.6 | -16.0 | 333.1* | -11.2 | 0.0
N/C(=N\OC(=O)c1ccc(Cl)cc1Cl)c1ccccn1 | 109.7* | -0.9 | 47.2 | -25.1 | 18.4 | 0.1
COc1ccc(C(=O)CC(=O)C(=O)Nc2ccc(OC)c(Cl)c2)cc1 | 4.5 | -14.0 | / | 416.4 | -2.6 | 0.3
O=C(NC(=S)Nc1nc2c(s1)CSc1ccccc1-2)c1ccccc1 | 17.4 | 15.2 | 82.6* | 15.5 | -5.7 | 0.1
O=C(N/N=C\c1cc(Cl)ccc1O)c1ccc(S(=O)(=O)N2CCCCC2)cc1 | 96.7* | 50.6 | 11.0 | -6.3 | -3.8 | -0.1
CCc1nnc(NC(=O)C2CCN(c3ncnc4sc(C)c(C)c34)CC2)s1 | -11.1 | / | / | 29.1 | -2.6 | -0.1
O=C1CCCCCN1CP(=O)(O)CCc1ccccc1 | -6.0 | 6.1 | 2.9 | -10.9 | -8.7 | -0.1

High-throughput results (PubChem BioAssay)
